SENP8 block-1: SENP8 protease inhibition; purified SENP8, Z-RLRGG-aminoluciferin cleavage, luminescence; inhibition, % at 10 µM; 330,000 tested, 1.2% active; AID 2540; in the data active = inhibition above about 50%
SENP8 block-2: inhibitors of human SENP8 protease. Q96LD8. recombinant SENP8, Nedd8 substrate fluorescence. AID 602440. inhibition, % at 20 µM. 360,000 tested, 0.64% active; in the data active = inhibition mostly above about 40%, no sharp cut-off; inactive = mostly below about 27%
SENP6 block: blocks the human protease SENP6. Recombinant SENP6 catalytic domain, aminoluciferin luminescence. 330,000 tested, 1.8% active. Q9GZR1. inhibition, % at 10 µM;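 active = inhibition above about 50% at the single tested dose, limit read from the data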;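 note: plate controls were DMSO wells with enzyme for no effect and DMSO wells lacking enzyme for full effect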
SENP7 inh: blocks the human protease SENP7; Q9BQF6; AID 434973; recombinant SENP7, Z-RLRGG-aminoluciferin luminescence, 40 min; inhibition, % at 5 µM; 330,000 tested, 1.5% active;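 active = inhibition above about 50% at the single test dose, limit read from the data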;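 note: plate controls were DMSO with enzyme for no effect and no enzyme buffer wells for full effect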
Target sequence (Q9BQF6 706-1050 limits assumed): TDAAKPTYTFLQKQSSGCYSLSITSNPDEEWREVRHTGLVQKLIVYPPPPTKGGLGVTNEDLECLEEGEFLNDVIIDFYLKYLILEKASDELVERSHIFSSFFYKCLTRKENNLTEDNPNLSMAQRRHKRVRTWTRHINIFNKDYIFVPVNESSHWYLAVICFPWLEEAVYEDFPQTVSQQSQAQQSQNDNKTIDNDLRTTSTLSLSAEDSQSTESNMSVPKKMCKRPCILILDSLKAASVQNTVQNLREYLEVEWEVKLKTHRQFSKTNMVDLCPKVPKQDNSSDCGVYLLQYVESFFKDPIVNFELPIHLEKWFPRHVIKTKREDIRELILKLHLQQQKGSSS
SENP1 inh: blocks the human SENP1 SUMO protease catalytic domain; 360,000 tested, 0.21% active; recombinant SENP1 catalytic domain, CyPet-SUMO1-YPet FRET cleavage; inhibition, % at 10 µM; AID 624204; Q9P0U3;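 active = inhibition at least 30% at 10 µM, raw YFP signal under a set limit, fluorescence ratio 0.5 to 1.5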;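 note: 0% = enzyme with DMSO and 100% = no enzyme wells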
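Test system: recombinant human SENP1 catalytic domain, His6-tagged / Medium: pH 8 Tris buffer with EDTA, NaCl, BME, BSA, NP40, catalase / Also added: SUMO1 FRET substrate flanked by Cypet and Ypet, 25 nM / Times: 50 min reaction at room temperature / Signal: FRET, CFP and YFP emission / Control set: no-enzyme low control and enzyme-plus-DMSO high control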
SENP8 conf: confirmation of human SENP8 protease inhibitors | shares compounds with SENP7 inh | Recombinant SENP8, Z-RLRGG-aminoluciferin luminescence, 60 min | 6,200 tested, 40% active | inhibition, % at 12.5 µM;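 active = mean inhibition across replicates above about 50%, limit read from the data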
SENP6 confirm: human SENP6 inhibition, confirmed | recombinant SENP6, Z-RLRGG-aminoluciferin luminescence | inhibition, % at 12.5 µM | 6,200 tested, 58% active | shares compounds with SENP7 inh | AID 488915
SENP7 conf: human SENP7 inhibition, confirmed. shares compounds with SENP7 inh. recombinant SENP7, Z-RLRGG-aminoluciferin luminescence, 40 min. inhibition, % at 12.5 µM. 6,200 tested, 69% active. AID 488917
Casp3 select: caspase-3 inhibition (SENP selectivity assay); AID 488918; inhibition, % at 12.5 µM; purified caspase-3, Z-DEVD-aminoluciferin luminescence, 60 min; shares compounds with SENP7 inh; 6,200 tested, 60% active;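 active = mean inhibition above about 50%, limit read from the data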;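 note: plate controls were enzyme with DMSO for no effect and wells without caspase-3 for full effect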
Target sequence (P42574 28-227 limits assumed): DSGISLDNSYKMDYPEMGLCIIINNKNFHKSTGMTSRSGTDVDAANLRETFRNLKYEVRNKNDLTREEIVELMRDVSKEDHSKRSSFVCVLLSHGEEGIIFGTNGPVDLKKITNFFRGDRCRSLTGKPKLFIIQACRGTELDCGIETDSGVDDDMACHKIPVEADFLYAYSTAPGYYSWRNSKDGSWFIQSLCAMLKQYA
Luc interf: luminescence interference (SENP counter-screen). 6,200 tested, 39% active. shares compounds with SENP7 inh. AID 488919. Pre-incubated SENP8/Z-RLRGG-aminoluciferin, luciferase luminescence interference. inhibition, % at 12.5 µM;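 active = mean inhibition above about 50% when retested at one dose, limit read from the data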;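 note: plate controls were DMSO wells with completed reaction for no effect and substrate without enzyme for full effect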
An asterisk follows results filed as active; i = inactive; · = no result shown. Hits are enriched below; roughly 2.5% of the tested compounds scored in any of these assays.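 Rule for the calls, unless noted: active = mean inhibition above about 50% in the one-dose retest (limit read from the data); inactive = the rest.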

SMILES	SENP8 block-1	SENP8 block-2	SENP6 block	SENP7 inh	SENP1 inh	SENP8 conf	SENP6 confirm	SENP7 conf	Casp3 select	Luc interf
Cn1cnc2c(oc3ccccc32)c1=O	-8.8	5.3	-9.9	9.5	1.6	·	·	·	·	·
N#Cc1c(/N=C/c2ccco2)sc2c1CCC2	18.9	-18.2	-6.2	-5.2	-38.9	·	·	·	·	·
COc1ccc2nc(NCc3ccccc3)[nH]c2c1	-4.7	8.6	-2.9	3.2	-1.5	·	·	·	·	·
COc1c(O)cc2c(c1O)C1OC(CO)C(O)C(O)C1OC2=O (centres undefined)	-4.8	9.4	-6.4	-6.1	0.0	·	·	·	·	·
O=C1C(Cl)=C(NCc2cccnc2)C(=O)c2ccccc21	30.2	86.4*	59.7*	29.7	7.5	47.3	71.9*	26.6	66.0*	2.8
CN(C)S(=O)(=O)c1cccc(C(=O)N=C2N=C3C=CC(Cl)=CN3Cc3ccccc32)c1	68.8*	11.1	91.1*	88.8*	2.1	11.8	15.4	41.8	66.9*	20.0
N#Cc1cccnc1N1CCN(C(c2ccnc3ccccc23)c2nnnn2-c2ccc3c(c2)OCCO3)CC1 (centres undefined)	·	-65.1	·	·	-1.5	·	·	·	·	·
N#Cc1ccsc1NC(=O)CSc1nncs1	95.2*	-3.6	94.7*	97.2*	13.7	96.7*	97.4*	102.0*	98.5*	83.5*
O=[N+]([O-])C1=CC=C2C(=NC3(CCCCC3)N2O)C1=NC1CCCCC1	9.7	26.0	-9.7	11.2	4.3	·	·	·	·	·
O=C(CCCOc1ccc(Cl)cc1Cl)NCCc1ccccn1	5.5	9.7	-3.2	2.0	2.5	·	·	·	·	·
O=C(Nc1ccc(Br)cn1)c1ccc(Br)s1	39.3	11.0	50.5*	47.6	-0.1	10.5	15.5	76.9*	39.9	27.1
COC(=O)CCC(=O)OC1(C)C(=O)C=C2C=C(C3CC3)N(CCCCO)C=C2C1=O (centres undefined)	0.5	31.9	30.1	8.8	-29.7	·	·	·	·	·
COc1cc2sc3cc(NCc4ccc(C)o4)ccc3c(=O)c2cc1OC	81.0*	i	-22.5	87.3*	-52.0	-9.0	56.4*	88.3*	79.6*	62.4*
Cc1c(C(=O)Nc2cccnc2)oc2ccc(Br)cc12	13.5	6.3	34.8	13.0	0.7	·	·	·	·	·
Cc1ccc(C(=O)COC(=O)c2cccs2)cc1	86.5*	10.7	93.8*	93.6*	1.3	92.9*	92.3*	99.1*	91.6*	88.5*
CC1=NN(c2ccccc2)C(=O)/C1=C\C=C\c1ccccc1	2.9	31.7	-2.4	1.9	2.4	·	·	·	·	·
Cc1ccc(SC/C(O)=C(\C#N)c2nc3ccccc3s2)cc1	24.6	29.1	70.5*	-0.2	-1.1	5.9	21.7	12.9	15.6	8.3
O=C(NC(=S)Nc1nc2ccccc2s1)c1cccs1	43.4	2.2	75.8*	20.4	-6.5	13.1	7.5	25.6	12.6	11.7
CCN(CC)C(=O)CSc1ncnc2c(-c3cccs3)nsc12	20.6	i	56.9*	35.1	-25.0	15.3	7.9	6.6	7.5	-4.0
COc1ccc(-c2cc(-c3cc(C)ccc3O)[nH]n2)cc1	56.0*	-0.8	72.2*	61.5*	1.2	75.2*	73.6*	87.8*	19.3	38.7
Nc1nccc(-c2cc(-c3ccc(Cl)cc3Cl)no2)n1	92.5*	-208.2	95.4*	95.0*	-1.7	79.7*	86.8*	91.4*	76.0*	42.2
CCOc1ccc(/C=C\C(C)=N\O)cc1	84.3*	9.1	90.9*	-2.9	1.3	89.6*	89.8*	99.9*	93.3*	89.8*
COc1ccc(Cl)cc1Cn1c(C)c(C(=O)NCc2cccc([N+](=O)[O-])c2)sc1=O	·	2.9	·	·	-2.7	·	·	·	·	·
CN(NS(=O)(=O)c1ccc(Cl)cc1)c1nc(C(F)(F)F)nc2ccccc12	6.0	8.9	4.6	7.0	-0.5	·	·	·	·	·
Cc1cc(C)c(-c2nc3ccccc3s2)[nH]1	59.4*	-325.8	19.1	3.7	-18.8	81.2*	89.5*	98.6*	75.7*	70.2*
SMILES	SENP8 block-1	SENP8 block-2	SENP6 block	SENP7 inh	SENP1 inh	SENP8 conf	SENP6 confirm	SENP7 conf	Casp3 select	Luc interf
Cc1cc(NC(=O)c2cc(-c3ccccc3)on2)no1	-3.1	1.1	-22.1	10.6	1.4	·	·	·	·	·
O=C(Nc1cc(S(=O)(=O)Nc2ccc(Cl)cc2)ccc1O)c1ccc(S(=O)(=O)N2CCCCCC2)cc1	1.0	-6.0	-10.3	2.4	2.8	·	·	·	·	·
O=C(O)c1ccc(-c2ccccn2)s1	-2.1	-4.0	4.9	8.1	0.5	·	·	·	·	·
COCCNC(=O)c1c(N)n(CCCn2ccnc2)c2nc3ccccc3nc12	27.6	-318.0	88.8*	66.8*	-19.6	3.5	8.9	9.6	4.3	-1.9
CS(=O)(=O)N(CC(=O)N1CCc2ccccc2C1)Cc1ccccc1	-3.7	19.1	-7.9	1.3	2.5	·	·	·	·	·
O=C(O)c1ccc(Nc2nc(-c3ccccc3)cs2)cc1	49.8	-72.0	84.0*	65.2*	0.5	72.4*	70.4*	89.8*	63.3*	80.4*
Cc1c(O)ccc(C(=O)CN2CCN(Cc3ccccc3)CC2)c1O	-1.4	-14.4	-20.7	58.5*	3.6	-12.3	-0.7	-8.6	-3.7	-2.8
Cc1ccc(NC(=O)c2cc(C)n(-c3cccc(C)c3)c2C)cc1	-3.9	16.7	17.6	-2.9	-2.9	·	·	·	·	·
COc1cc2sc3cc(NCc4ccc5c(c4)OCO5)ccc3c(=O)c2cc1OC	44.3	-494.2	-24.7	70.1*	-23.8	-23.7	-13.8	-3.1	7.0	18.3
CN(C)c1ccc(/C=N/NC(=O)c2ccccn2)cc1	76.1*	-121.0	80.1*	91.0*	12.5	9.5	85.4*	98.5*	95.1*	65.7*
C/C(=N/OC(=O)c1ccccc1Br)c1ccc(C)cc1	44.1	5.9	60.8*	29.8	2.3	28.3	31.2	72.1*	23.1	11.3
NC(=O)c1ccsc1NC(=O)c1ccc(N2CCCC2=O)cc1	86.9*	-286.0	90.3*	88.9*	-11.5	91.5*	90.9*	99.5*	94.0*	12.0
c1ccc(-c2cnc(-c3ccccc3)nc2)cc1	61.9*	3.3	73.0*	90.2*	1.3	11.2	17.2	6.9	9.2	7.7
COc1ccccc1NC(=O)C(=O)c1cn(CC(=O)N2CCOCC2)c2ccccc12	46.7	12.6	51.9*	55.7*	3.3	8.8	40.4	16.6	10.3	1.6

Source: PubChem BioAssay
